In ChEMBL document CHEMBL1122603, “2-Acetylpyridine thiosemicarbazones. 9. Derivatives of 2-acetylpyridine 1-oxide as potential antimalarial agents” (1984):
Values after ≈ are worked out from the molar mass of the structure shown.

How the values were obtained:
Mus musculus [1] = assay: In vivo antimalarial activity against Plasmodium berghei in the mice (Mus musculus) at 80 mg/kg dosage; assay type: functional
Method in brief: (§1)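 Mortality-based mouse test against the drug-sensitive P. berghei strain KBG 173, run at the Leo Rane Laboratory. Groups of five mice per dose level were scored for cures and for toxic deaths.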

Plasmodium berghei [2] = assay: Increase in mean survival time in Plasmodium berghei inoculated mice (Mus musculus) following 40 mg/kg administration; assay type: functional
Plasmodium falciparum [3] = assay: In vitro antimalarial potency against chloroquine-sensitive, pyrimethamine-resistant Plasmodium falciparum CAMP; assay type: functional; details: read-out: ID50 (the source's name)
Method in brief: (§2)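 Semiautomated culture assay on P. falciparum. Stocks were 1 mg/mL in 1:1 DMSO/EtOH, diluted in culture medium as seven 2-fold steps over a 64-fold range, with chloroquine and mefloquine as plate controls. Plates ran 24 h at 37 °C under 5% O2/5% CO2/90% N2, then [G-3H]hypoxanthine was added for 18 h more. Harvested incorporation was read by scintillation counting as the viability index.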

Mus musculus [4] = assay: In vivo antimalarial activity against Plasmodium berghei in the mice (Mus musculus) at 320 mg/kg dosage; assay type: functional; method in brief: as §1
Mus musculus [5] = assay: In vivo antimalarial activity against Plasmodium berghei in the mice (Mus musculus) at 640 mg/kg dosage; assay type: functional; method in brief: as §1
Plasmodium berghei [6] = assay: Increase in mean survival time in Plasmodium berghei inoculated mice (Mus musculus) following 160 mg/kg administration; assay type: functional
Mus musculus [7] = assay: In vivo antimalarial activity against Plasmodium berghei in the mice (Mus musculus) at 640 mg/kg dosage; C=cure; assay type: functional, organism-based; parameters: dose 640 mg/kg; method in brief: as §1
Plasmodium falciparum [8] = assay: In vitro antimalarial potency against multidrug-resistant Plasmodium falciparum Vietnam Smith strain; assay type: functional; details: read-out: ID50 (the source's name); method in brief: as §2
Mus musculus [9] = assay: In vivo antimalarial activity against Plasmodium berghei in the mice (Mus musculus) at 20 mg/kg dosage; assay type: functional; method in brief: as §1
Mus musculus [10] = assay: In vivo antimalarial activity against Plasmodium berghei in the mice (Mus musculus) at 320 mg/kg dosage; C=cure; assay type: functional, organism-based; parameters: dose 320 mg/kg; method in brief: as §1
Mus musculus [11] = assay: In vivo antimalarial activity against Plasmodium berghei in the mice (Mus musculus) at 640 mg/kg dosage; T= Toxicity; assay type: functional, organism-based; parameters: dose 640 mg/kg; method in brief: as §1
Mus musculus [12] = assay: In vivo antimalarial activity against Plasmodium berghei in the mice (Mus musculus) at 160 mg/kg dosage; C=cure; assay type: functional, organism-based; parameters: dose 160 mg/kg; method in brief: as §1
Mus musculus [13] = assay: In vivo antimalarial activity against Plasmodium berghei in the mice (Mus musculus) at 320 mg/kg dosage; T= Toxicity; assay type: functional, organism-based; parameters: dose 320 mg/kg; method in brief: as §1
Mus musculus [14] = assay: In vivo antimalarial activity against Plasmodium berghei in the mice (Mus musculus) at 80 mg/kg dosage; C=cure; assay type: functional, organism-based; parameters: dose 80 mg/kg; method in brief: as §1
Mus musculus [15] = assay: In vivo antimalarial activity against Plasmodium berghei in the mice (Mus musculus) at 40 mg/kg dosage; assay type: functional; method in brief: as §1
Mus musculus [16] = assay: In vivo antimalarial activity against Plasmodium berghei in the mice (Mus musculus) at 160 mg/kg dosage; assay type: functional; method in brief: as §1

Compound	increase in mean survival time (Mus musculus [1]) [days]	increase in mean survival time (Plasmodium berghei [2]) [days]	IC50 (Plasmodium falciparum [3]) [µg/mL]	increase in mean survival time (Mus musculus [4]) [days]	increase in mean survival time (Mus musculus [5]) [days]	increase in mean survival time (Plasmodium berghei [6]) [days]	cures (mice cured) (Mus musculus [7])	IC50 (Plasmodium falciparum [8]) [µg/mL]	other results
C/C(=N\N=C(/S)N1CCN(c2ccccc2)CC1)c1cccc[n+]1[O-]	1.7	0.1	0.062 (≈ 0.174 µM)	9.1	8.3	3.5	–	–	–
C/C(=N\N=C(/S)N1CCCC(C)C1)c1cccc[n+]1[O-] (stereo not drawn)	1.6	1.5	0.039 (≈ 0.133 µM)	1.4	–	4.7	Cures	0.051 (≈ 0.174 µM)	–
CC(N/N=C(\S)N1CC2CCC(CC2)C1)c1cccc[n+]1[O-] (stereo not drawn)	0.7	-0.3	–	2.5	–	0.9	Cures	–	increase in mean survival time (Mus musculus [9]): -0.1 days
CC(N/N=C(\S)N1CCCC1)c1cccc[n+]1[O-] (stereo not drawn)	–	0.8	–	–	1.6	0	–	–	–
CCOC(=O)N1CCN(/C(S)=N/NC(C)c2cccc[n+]2[O-])CC1 (stereo not drawn)	6	–	–	8	9	6.6	–	–	increase in mean survival time (Plasmodium berghei [2]; 40 mg/kg): 1.2 days
C/C(=N\N=C(/S)N1CCN(c2ccccn2)CC1)c1cccc[n+]1[O-]	0.3	0.5	–	–	–	1.9	Cures	–	cure outcome (Mus musculus [10]): Cures
CC(N/N=C(\S)N1CCN(c2ccccn2)CC1)c1cccc[n+]1[O-] (stereo not drawn)	–	–	–	–	3.4	0.2	–	–	–
C/C(=N\N=C(/S)N1CCN(C=O)CC1)c1cccc[n+]1[O-]	–	-0.3	–	–	–	0.3	–	–	increase in mean survival time (Mus musculus [11]): Toxic
C/C(=N\N=C(/S)N1CC2CCC(CC2)C1)c1cccc[n+]1[O-]	0.1	-0.7	0.086 (≈ 0.27 µM)	4.9	–	1.1	Cures	0.083 (≈ 0.261 µM)	–
C/C(=N\N=C(/S)N1CCSCC1)c1cccc[n+]1[O-]	–	0.1	0.044 (≈ 0.148 µM)	–	1.5	0.9	–	–	–
C/C(=N\N=C(/S)N1CCCCC1C)c1cccc[n+]1[O-] (stereo not drawn)	3.3	2.3	0.077 (≈ 0.263 µM)	–	–	–	Cures	0.08 (≈ 0.274 µM)	cure outcome (Mus musculus [10]): Cures; increase in mean survival time (Mus musculus [12]): Cures
C/C(=N\N=C(/S)N1CCCCC1)c1cccc[n+]1[O-]	1.3	3.5	–	–	–	6.3	Cures	–	cure outcome (Mus musculus [10]): Cures
C/C(=N\N=C(/S)N1CC(C)OC(C)C1)c1cccc[n+]1[O-] (stereo not drawn)	6.1	4.9	0.041 (≈ 0.133 µM)	–	–	6.1	Cures	0.046 (≈ 0.149 µM)	–
CC(N/N=C(\S)N1CCCCCC1)c1cccc[n+]1[O-] (stereo not drawn)	0.4	-0.2	–	1.6	3.5	0.8	–	–	–
C/C(=N\N=C(/S)N1CCCC1)c1cccc[n+]1[O-]	1.1	0.9	0.048 (≈ 0.182 µM)	–	5.9	1.5	–	0.044 (≈ 0.166 µM)	cure outcome (Mus musculus [10]): Cures
C/C(=N\N=C(/S)N1CCC(C)CC1)c1cccc[n+]1[O-]	2.2	0.6	0.074 (≈ 0.253 µM)	4.2	–	2.3	Cures	0.073 (≈ 0.25 µM)	–
3-Aza-bicyclo[3.2.2]nonane-3-carbothioic acid [1-(1-oxy-pyridin-2-yl)-ethylidene]-hydrazide; compound with copper(I) chloride	–	-0.3	–	–	2.4	1.4	–	–	–
C/C(=N\N=C(/S)N1CCCCCC1)c1cccc[n+]1[O-]	0.7	0.9	–	4.9	7.1	3.1	–	–	–
CCOC(=O)N1CCN(/C(S)=N/N=C(\C)c2cccc[n+]2[O-])CC1	–	4.7	–	–	–	–	–	–	increase in mean survival time (Mus musculus [13]): Toxic; increase in mean survival time (Mus musculus [11]): Toxic; increase in mean survival time (Mus musculus [14]): Cures; increase in mean survival time (Mus musculus [12]): Cures
CC(N/N=C(\S)N1CCCCC1)c1cccc[n+]1[O-] (stereo not drawn)	–	0.2	–	–	1.8	0.2	–	–	–
C/C(=N\N=C(/S)N(C)C)c1cccc[n+]1[O-]	0.7	–	0.054 (≈ 0.227 µM)	–	6.9	–	–	0.078 (≈ 0.327 µM)	increase in mean survival time (Mus musculus [13]): Toxic; increase in mean survival time (Mus musculus [15]): 2.3 days; increase in mean survival time (Mus musculus [16]): 4.2 days
